rCAG binder = molecules binding r(CAG) RNA repeats. r(CAG) RNA repeat, TO-PRO-1 dye displacement fluorescence. inhibition, % at 3 µM. actives 1.3% (n = 370,000);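 active = inhibition above the plate cutoff, the mean of all test compounds on that plate plus 3 SD, cut at about 35% in these data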;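 also: 0% = DMSO alone and 100% = 100 µM mitoxantrone as full dye displacement; higher means more dye released from RNA so lower well fluorescence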
ASAP1 GAP inh = inhibitors of human ASAP1 ArfGAP activity; Q9ULH1; ASAP1-stimulated ARF1 GTP hydrolysis, GDP FP detection; inhibition, % at 16.5 µM; actives 0.19% (n = 360,000); AID 624377; in the data active = inhibition above about 25%;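 also: 0% = vehicle with enzyme and substrate and 100% = no enzyme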
Target sequence (Q9ULH1 325-724 limits assumed): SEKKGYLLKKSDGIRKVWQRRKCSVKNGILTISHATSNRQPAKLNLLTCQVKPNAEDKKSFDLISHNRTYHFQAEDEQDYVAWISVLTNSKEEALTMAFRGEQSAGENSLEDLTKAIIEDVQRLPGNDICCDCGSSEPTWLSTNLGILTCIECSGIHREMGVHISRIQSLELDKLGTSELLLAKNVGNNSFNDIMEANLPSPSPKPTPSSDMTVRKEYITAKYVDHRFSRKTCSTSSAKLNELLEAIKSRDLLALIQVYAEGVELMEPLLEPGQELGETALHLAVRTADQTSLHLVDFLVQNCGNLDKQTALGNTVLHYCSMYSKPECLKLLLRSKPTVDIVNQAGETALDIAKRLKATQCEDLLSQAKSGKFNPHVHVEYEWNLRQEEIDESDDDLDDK
NadD inh = NadD (S. aureus) enzyme inhibition. purified NadD enzyme, colorimetric absorbance read-out. inhibition, % at 20 µM. actives 0.78% (n = 360,000); in the data active = inhibition above about 26%
ARFGAP1 inh = rat ARFGAP1 inhibition; Q62848; Arfgap1-stimulated ARF1 GTP hydrolysis, GDP FP detection; inhibition, % at 16.5 µM; actives 0.26% (n = 360,000); AID 651572;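 active = inhibition above a per-plate limit, mean inhibition of low control wells plus 3 SD, cut at about 25% in these data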;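 also: 0% = DMSO wells with enzyme and 100% = wells lacking Arfgap1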
Target sequence (Q62848 1-136 limits assumed): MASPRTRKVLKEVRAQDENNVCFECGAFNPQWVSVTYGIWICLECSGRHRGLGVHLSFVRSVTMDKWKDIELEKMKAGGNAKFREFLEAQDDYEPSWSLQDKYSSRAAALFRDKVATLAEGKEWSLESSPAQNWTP
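Replicates: Single well per compound | Assay system: Truncated rat Arfgap1 GAP domain | Control set: No-Arfgap1 wells (100%) versus DMSO full-reaction wells (0%) | Times: Enzyme reaction 120 min at 25 °C after 20 min preincubation | Reagent: Human ARF1(Δ1-17)-GTP substrate | Measured by: Tracer-displacement fluorescence polarization with EDTA stop, 620/688 nm | Measure: Percent inhibition of Arfgap1-stimulated GTP hydrolysis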
NadD conf = NadD (S. aureus) inhibition, single concentration confirmation; shares compounds with NadD inh; purified S. aureus NadD, colorimetric enzyme assay; inhibition, % at 20 µM; actives 13% (n = 2,000); AID 624309; in the data active = inhibition mostly above about 42%, no sharp cut-off; inactive = mostly below about 42%
* hit, by the source's call; x = no result given. Most compounds without a hit are left out; they make up all but 2.2% or so of the library.

SMILES	rCAG binder	ASAP1 GAP inh	NadD inh	ARFGAP1 inh	NadD conf
Cc1ccc(Cc2c(-c3ccc(C)cc3)nc3ccc(Br)cn23)cc1	21	-1	11	-4	x
CCOC(=O)c1ccc2c(c1)nc(SCC(=O)c1ccco1)n2CC	1	1	-2	5	x
O=C(CSc1nnc(-c2ccccn2)n1Cc1ccco1)c1ccc(-c2ccccc2)cc1	13	5	50*	-5	9
COc1cc(/C=C2/N=C(c3ccccc3)OC2=O)c(F)cc1OCc1ccccc1	40*	-8	39*	-3	6
Cc1ccc(NC(=O)COC(=O)c2ccc3c(c2)NC(=O)C2CCCN32)cc1 (centres undefined)	15	-11	38*	11	32
O=C(Nc1cc([N+](=O)[O-])ccc1O)c1cccc([N+](=O)[O-])c1	2	10	-2	18	x
COCCOC(=O)C1=C(C)NC(SCC(=O)NC(C)(C)C)=C(C#N)C1c1ccco1 (centres undefined)	-3	-1	0	2	x
Cc1ccc(-n2c(SCC(=O)Nc3cccc4ccccc34)nnc2-c2cnccn2)cc1	3	x	x	x	x
N#Cc1c(NC(=O)CN2C(=O)c3ccccc3C2=O)oc(-c2ccccc2)c1-c1ccccc1	4	-2	33*	7	15
COc1cc2c(C#N)c(N3CCc4ccccc4C3)nc(N)c2c(N)n1	32	8	42*	19	-3
CCOC(=O)c1ccc(-c2ccc(N3C(c4ccsc4)=Cc4ccc(F)cc4C3c3c[nH]c4ccc(C#N)cc34)cc2)cc1F (centres undefined)	18	4	30*	10	10
CC1CCc2c(sc3nc(CN4CCOCC4)nc(N4CCc5ccccc5C4)c23)C1 (centres undefined)	0	-9	37*	3	18
COc1ccc(NC(=O)CSc2ccc3c4c(cccc24)C(=O)c2ccccc2-3)cc1	0	7	33*	9	2
CCOC(=O)[C@]12CCCC=C1N(CCCOC)C(=O)[C@@H]2CC(=O)NCCCCc1ccccc1	-3	x	x	x	x
NC(CCC(=O)NC(CS)C(=O)NCC(=O)O)C(=O)O (centres undefined)	-1	-6	-2	7	x
O=C(N/N=C/c1cc([N+](=O)[O-])ccc1O)c1cccc(NC(=O)c2cccc(Cl)c2)c1	-1	2	63*	-10	x
CCOc1ccc(-n2c(SCC(=O)Nc3ccc(C(=O)O)cc3)nc3ccccc3c2=O)cc1	29	0	-4	-4	x
CN(C)c1ccc(/C=C/C(=O)c2ccccc2)cc1[N+](=O)[O-]	-1	-9	1	-2	x
CC(=O)Oc1ccc(Cn2c(C)c(C(=O)NCc3cccc(C(F)(F)F)c3)sc2=O)cc1	1	9	-9	3	x
NC(=O)[C@@H]1CC2(CC(c3cccc(NC(=O)CC(c4ccccc4)c4ccccc4)c3)=NO2)CN1C(=O)c1ccc(Cl)cc1 (some centres undefined)	23	-4	32*	9	23
COc1ccc(Cn2c(C)nc3c(c2=O)c2nc4ccccc4nc2n3Cc2ccco2)cc1	13	-2	38*	-30	18
COc1ccc(S(=O)(=O)N2CCC(C(=O)NCCN3CCOCC3)CC2)cc1C	0	-4	-2	1	x
OC[C@@H]1CN(Cc2ccc(-c3ccccc3)cc2)C[C@H](n2cnc3c(N4CCOCC4)ncnc32)O1	3	8	-6	-5	x
C/C(=N\NC(=O)c1ccc(OC2OCCOC2Oc2ccc(C(=O)N/N=C(\C)c3ccncc3)cc2)cc1)c1ccncc1 (centres undefined)	8	-10	32*	4	11
O=C(/C=C/c1cccs1)Nc1ccc(N2CCOCC2)c(S(=O)(=O)Nc2cc(Cl)ccc2Cl)c1	15	-5	34*	12	16
SMILES	rCAG binder	ASAP1 GAP inh	NadD inh	ARFGAP1 inh	NadD conf
CCN(CC)c1ccc(NC(=O)CCS(=O)(=O)c2ccc(Br)cc2)c(C)c1	6	-5	-2	0	x
COC(=O)[C@]12C[C@H](CC(=O)NCc3ccccc3)C(=O)N(CCc3ccc(OC)c(OC)c3)C1=C[C@H](C1CCCC1)O[C@@H]2C	6	x	x	x	x
Cc1oc2cc3oc(=O)c(CCC(=O)NCCCN4CCOCC4)c(C)c3cc2c1C	-4	-1	-2	2	x
Cc1cccc(-n2c(C)cc(/C=C3\C(=N)N4N=C(CC(C)C)SC4=NC3=O)c2C)c1	1	-5	26	-4	x
O=C(/C=C/c1cccs1)Nc1ccc(N2CCOCC2)c(S(=O)(=O)Nc2ccccc2Cl)c1	21	8	23	4	x
CCOC(=O)/C=C1\CC(C(=O)OCC)Oc2c(OC)cccc21 (centres undefined)	5	-10	39*	-2	38
O=C(Nc1ccc(N2CCCC2)cc1)c1ccc(Br)cc1	6	-3	29*	22	-2
O=C(CSc1nnc2c3ccccc3c3ccccc3c2n1)Nc1ccccc1F	10	-11	42*	3	3
CCOc1ccc(-c2ccc(/C=C3/C(=N)N4C=CSC4=NC3=O)o2)c([N+](=O)[O-])c1	4	-5	27	0	x
CN(CCOC(=O)CSc1ccccc1)C1CN(Cc2cn(Cc3ccccc3F)nn2)S(=O)(=O)C1 (centres undefined)	-2	x	x	x	x
Cc1cc2[nH]c(=O)c(=O)[nH]c2cc1S(=O)(=O)N1CCN(c2cccc(C(F)(F)F)c2)CC1	16	-4	31*	-4	50*
O=C(Nc1ccc(F)c(Cl)c1)c1cc(C2CCCCN2C(=O)CCc2ccccc2)on1 (centres undefined)	3	-11	-3	2	x
CCCCCCCCNS(=O)(=O)CC1NCc2ccc(C)cc21 (centres undefined)	5	x	x	x	x
CC(C)c1ccc(Nc2nnc(SCC(=O)Nc3ncc(S(=O)(=O)c4ccc([N+](=O)[O-])cc4)s3)s2)cc1	8	-2	36*	6	9
Cc1ccc(Cn2c(C(C)Nc3nc(-c4ccc(F)cc4)cs3)nc3cc(Cl)c(Cl)cc32)cc1 (centres undefined)	9	2	50*	4	10
COC(=O)[C@]12C[C@H](CC(=O)N3CCOCC3)C(=O)N(Cc3cccc4ccccc34)C1=C[C@H](C(C)C)O[C@@H]2C1CC1	4	x	x	x	x
Nc1ccn([C@@H]2O[C@H](C(=O)N3CCN(C(=O)N4CCCCC4)CC3)[C@@H](O)[C@H]2O)c(=O)n1	-1	1	x	4	x
O=C(NCc1ccco1)c1cccc2c1C(=O)c1ccc(/C=C/c3ccccc3)cc1S2(=O)=O	39*	-3	48*	-6	46*
COc1ccc(-c2csc(Nc3ccc(S(N)(=O)=O)cc3)n2)cc1	8	11	45*	-4	47
CC(=O)OC[C@@H]1CN(Cc2cccc(C(F)(F)F)c2)C[C@H](n2cnc3c(NCc4ccco4)ncnc32)O1	3	-7	7	-4	x

High-throughput results deposited in PubChem by several laboratories.
